From ChEMBL document CHEMBL1275502, “Establishing in vitro-in vivo correlations for Aspergillus fumigatus: the challenge of azoles versus echinocandins” (2008)
In brackets after ≈: the same amount, converted by molar mass. Activity calls are given as the source filed them. The rule behind the calls is not given here.

How the values were obtained:
[1] = test system: Aspergillus fumigatus; assay: Antimicrobial activity against Aspergillus fumigatus isolate AT infected in NMRI mouse assessed as survival rate at 5 mg/kg, po; assay type: functional
In short: (§1)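 NMRI mice (26 to 30 g) immunosuppressed with cyclophosphamide i.p., 200 mg/kg day −3 and 100 mg/kg day 0. Challenged i.v. on day 0 with 1.5 × 10⁵ CFU in groups of 10 to 13. Dosed in 0.25 ml on days 1 to 4 and 7 to 10: caspofungin i.p., posaconazole orally, or glucose i.p. as control. Scored daily. Survivors killed day 11. AT isolate run in two experiments.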

[2] = test system: Aspergillus fumigatus; assay: Antimicrobial activity against Aspergillus fumigatus isolate DK infected in NMRI mouse assessed as survival rate at 20 mg/kg, po; assay type: functional; in short: as §1
[3] = test system: Aspergillus fumigatus; assay: Antimicrobial activity against Aspergillus fumigatus isolate AT infected in NMRI mouse assessed as survival rate at 20 mg/kg, po; assay type: functional; in short: as §1
[4] = test system: Aspergillus fumigatus; assay: Antimicrobial activity against Aspergillus fumigatus isolate DK infected in NMRI mouse assessed as survival rate at 5 mg/kg, po; assay type: functional; in short: as §1
[5] = test system: Aspergillus fumigatus; assay: Antimicrobial activity against Aspergillus fumigatus isolate DK by microdilution method; assay type: functional; conditions: read-out: MEC
In short: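 Broth microdilution by the EUCAST method for spore-forming moulds (C. krusei ATCC 6258 control), also a modified EUCAST version with 5 × 10⁴ cells/ml inoculum. Spore-inoculated plates incubated at 35°C for 24 to 48 h, read visually and spectrophotometrically. Azole MIC = lowest dilution giving no growth, ignoring single surface colonies. Echinocandin MEC = lowest concentration giving aberrant growth.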

[6] = test system: Aspergillus fumigatus; assay: Antimicrobial activity against Aspergillus fumigatus isolate AT assessed as amount of galactose in the alkali-insoluble fraction at 0.04 ug/ml; assay type: functional
In short: (§2)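 Mycelia pretreated by culture with 0.04 μg/ml caspofungin. Cell wall boiled twice in Tris-EDTA-SDS-mercaptoethanol, then alkali-fractionated twice (1 M NaOH/0.05 M NaBH₄, 70°C). Alkali-insoluble fraction (100 μg) digested overnight at 37°C with recombinant endo-β(1,3)-glucanase LamA in pH 6.0 acetate buffer. Read by HPAEC and reducing-sugar assay; hexoses by GC with meso-inositol internal standard. Pretreated values are means of two samples.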

[7] = test system: Aspergillus fumigatus; assay: Antimicrobial activity against Aspergillus fumigatus isolate A29 by Etest method; assay type: functional
[8] = test system: Aspergillus fumigatus; assay: Antimicrobial activity against Aspergillus fumigatus isolate AT assessed as amount of glucose in the alkali-insoluble fraction at 0.04 ug/ml; assay type: functional; in short: as §2
[9] = test system: Aspergillus fumigatus; assay: Antimicrobial activity against Aspergillus fumigatus isolate AT assessed as amount of mannose in the alkali-insoluble fraction at 0.04 ug/ml; assay type: functional; in short: as §2
[10] = test system: Aspergillus fumigatus; assay: Antimicrobial activity against Aspergillus fumigatus isolate AT infected in NMRI mouse assessed as reduction in galactomannan index relative to control; assay type: functional, organism-based
In short: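 Mice (NMRI) immunosuppressed with cyclophosphamide i.p. (200 mg/kg day −3, 100 mg/kg day 0). Challenged i.v. on day 0 with 1.5 × 10⁵ CFU. Treated on days 1–4 and 7–10 with caspofungin i.p. 2.25 mg/kg, posaconazole orally 5 or 20 mg/kg, or glucose i.p. (controls). Serum galactomannan index measured by Platelia ELISA on day 11 in survivors.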

[11] = test system: Aspergillus fumigatus; assay: Antimicrobial activity against Aspergillus fumigatus isolate AT assessed as partial growth inhibition by microdilution method; assay type: functional, organism-based
In short: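 Broth microdilution MEC by EUCAST and CLSI methods (one lab used a modified EUCAST inoculum of 5 × 10⁴ cells/ml). Plates inoculated with spores and incubated at 35°C for 24 to 48 h. MEC taken as the lowest concentration giving aberrant growth, read by light microscopy.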

[12] = test system: Aspergillus fumigatus; assay: Antimicrobial activity against Aspergillus fumigatus isolate DK by Etest method; assay type: functional
In short: (§3)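 Etest on RPMI 1640-2% glucose agar plates, run per the manufacturer's recommendations. Caspofungin Etest end point read after 2 days of incubation.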

[13] = test system: Aspergillus fumigatus; assay: Antimicrobial activity against Aspergillus fumigatus isolate AT infected in NMRI mouse assessed as survival rate at 2.25 mg/kg, ip; assay type: functional; conditions: route intraperitoneal; in short: as §1
[14] = test system: Aspergillus fumigatus; assay: Antimicrobial activity against Aspergillus fumigatus isolate AT assessed as FKS1 expression by RT-PCR relative to control; assay type: functional, organism-based
In short: (§4)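 Strains grown 24 h at 37°C with shaking (150 rpm) in RPMI 1640, with and without 0.25 μg/ml caspofungin. FKS1 transcript measured by real-time PCR, normalised to housekeeping genes (BTU, PMA1). Reported as the expression ratio of AT isolate to each reference strain.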

[15] = test system: Aspergillus fumigatus; assay: Ratio of FKS1 expression in Aspergillus fumigatus isolate AT to PMA1 expression in Aspergillus fumigatus 293 at 0.25 ug/ml by RT-PCR; assay type: functional; in short: as §4
[16] = test system: Aspergillus fumigatus; assay: Antimicrobial activity against Aspergillus fumigatus isolate AT assessed as amount of beta-(1,3)-glucan at 0.04 ug/ml; assay type: functional; in short: as §2
[17] = test system: Aspergillus fumigatus; assay: Antimicrobial activity against Aspergillus fumigatus isolate AT by Etest method; assay type: functional, organism-based; in short: as §3
[18] = test system: Aspergillus fumigatus; assay: Ratio of FKS1 expression in Aspergillus fumigatus isolate AT to BTU expression in Aspergillus fumigatus ATCC 13073 at 0.25 ug/ml by RT-PCR; assay type: functional; in short: as §4
[19] = test system: Aspergillus fumigatus; assay: Ratio of FKS1 expression in Aspergillus fumigatus isolate AT to BTU expression in Aspergillus fumigatus 293 at 0.25 ug/ml by RT-PCR; assay type: functional; in short: as §4
[20] = test system: Aspergillus fumigatus; assay: Ratio of FKS1 expression in Aspergillus fumigatus isolate AT to PMA1 expression in Aspergillus fumigatus ATCC 13073 at 0.25 ug/ml by RT-PCR; assay type: functional; in short: as §4
[21] = test system: Aspergillus fumigatus; assay: Antimicrobial activity against Aspergillus fumigatus isolate DK infected in NMRI mouse assessed as survival rate at 2.25 mg/kg, ip; assay type: functional; conditions: route intraperitoneal; in short: as §1

**Q.** With CC[C@@H]([C@H](C)O)n1ncn(-c2ccc(N3CCN(c4ccc(OC[C@@H]5CO[C@@](Cn6cncn6)(c6ccc(F)cc6F)C5)cc4)CC3)cc2)c1=O [POSACONAZOLE] as the compound, how does the survival at 5 mg/kg [1] read?
**A.** Its survival at 5 mg/kg is 70%.

**Q.** What about the survival at 20 mg/kg [2] of the same compound?
**A.** The survival at 20 mg/kg was 25%.

**Q.** What about the survival at 20 mg/kg [3] of the same compound?
**A.** The survival at 20 mg/kg was 75%.

**Q.** And the survival at 5 mg/kg [4]?
**A.** Its survival at 5 mg/kg is 16.7%.

**Q.** Which minimal effective concentration [5] does the source give for CC[C@H](C)C[C@H](C)CCCCCCCCC(=O)N[C@H]1C[C@@H](O)[C@@H](NCCN)NC(=O)[C@@H]2[C@@H](O)CCN2C(=O)[C@H]([C@H](O)CCN)NC(=O)[C@H]([C@H](O)[C@@H](O)c2ccc(O)cc2)NC(=O)[C@@H]2C[C@@H](O)CN2C(=O)[C@H]([C@@H](C)O)NC1=O [CASPOFUNGIN] here?
**A.** The minimal effective concentration was 0.25 µg/mL.

**Q.** And the Activity [6]?
**A.** The Activity was 16%.

**Q.** And the MIC [7]?
**A.** The MIC was 0.094 µg/mL (≈ 0.086 µM).

**Q.** And the minimal effective concentration ([7]; in the assay text read “by microdilution method” for “by Etest method”, read-out: MEC)?
**A.** Its minimal effective concentration is 0.04 µg/mL.

**Q.** And the Activity [8]?
**A.** Its Activity is 74%.

**Q.** What about the Activity [9] of the same compound?
**A.** The Activity was 10%.

**Q.** What about the Activity [10] of the same compound?
**A.** Its Activity is “Active”.

**Q.** And the Activity [11]?
**A.** The Activity was “Active”.

**Q.** What about the Activity [12] of the same compound?
**A.** Its Activity is 0.125 µg/mL.

**Q.** What about the survival at 2.25 mg/kg [13] of the same compound?
**A.** Its survival at 2.25 mg/kg is 25%.

**Q.** What about the Activity [14] of the same compound?
**A.** Its Activity is “inactive”.

**Q.** And the Ratio [15]?
**A.** Its Ratio is 2.9.

**Q.** What about the Activity [16] of the same compound?
**A.** Its Activity is 81%.

**Q.** And the Activity [17]?
**A.** The Activity was “inactive”.

**Q.** And the Ratio [18]?
**A.** Its Ratio is 3.41.

**Q.** What about the Ratio [19] of the same compound?
**A.** Its Ratio is 2.78.

**Q.** And the Ratio [20]?
**A.** Its Ratio is 3.5.

**Q.** And the survival at 2.25 mg/kg [21]?
**A.** Its survival at 2.25 mg/kg is 100%.
